From the EternaBench riboswitch data

Tested on: MS2 coat protein
Test: apparent Kd, MS2 coat protein; higher = weaker binding; RNA-MaP array; FMN 200 µM where present
Method in brief: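 Stalled E. coli RNA polymerase transcribed each design on Illumina sequencing-chip clusters. The clusters were titrated with SNAP-549-labelled MS2 coat protein, starting at 0.7 or 1.5 nM and doubling up to 3 µM, first without ligand and then with constant ligand, in 100 mM Tris-HCl pH 7.5, 80 mM KCl, 4 mM MgCl2, BSA, DTT, yeast tRNA and Tween-20. Green signal was normalised to red-channel RNA signal and to the control-cluster median Fmax. The apparent Kd is the median of filtered binding-curve fits made for each cluster.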

[1] = ligand present: flavin mononucleotide, designed as: OFF switch for flavin mononucleotide
[2] = designed as: OFF switch for flavin mononucleotide, no ligand
[3] = designed as: ON switch for flavin mononucleotide, no ligand
[4] = ligand present: flavin mononucleotide, designed as: ON switch for flavin mononucleotide

| Sequence | apparent Kd [1] | apparent Kd [2] | apparent Kd [3] | apparent Kd [4] |
| --- | --- | --- | --- | --- |
| AGUAACAGAGGAUAUACUGUUUUAUGUGUUUAUUAUUUUGAACAUGAGGAUCACCCAUGUAGAAGGCUGAAUAA | 21.9 nM |  |  |  |
| AAUAACAGAGGAUAUACUGUUUUAUGUAUUUAUUAUUUUAAACAUGAGGAUCACCCAUGUAGAAGGCUGAAUAA | 18.6 nM | 21.9 nM |  |  |
| AUGCGGUCAGGAUAUGCAUGGCGGGACUUGCGUCGUGGCGUGGAGAAGGGACAUGAGGAUCACCCAUGUGGCGA | 82.6 nM | 77.3 nM |  |  |
| AGAUACAACCAGAAGGACAUGAGGAUCACCCAUGUAGGAUAUGGGUUACACGUGCCUGGGAAGUGUAACGACGCUACGAAGAGU |  |  | 31.4 nM | 8.3 nM |
| UCCACUGCUGAGAAGGGAUCCGUGUGGUUCGAAUCAGGAUAUCGAUACAGUGCAGCAUGAGGACAUGAGGAUCACCCAUGUAUU |  |  | 16 nM | 13 nM |
| GCGGAGAUACAGAAGGGAUAGGCCCUGGGCUAGUCAGGAUAUGUACGACGCAUCGUACAUGAGGAUCACCCAUGUAGCCGCUUG |  |  | 278 nM | 189 nM |
| GGAGACCUCACAGGAUAUGCUGGACUUUGUCCAGCAGAAGGGUGAAAACAUGAGGAUCACCCAUGUAUGGUCUCCAAAUUUAAC |  |  | 182 nM | 13.6 nM |
| CGCUGGUGACAGCAUCCAUCAAAACAUGAGGAUCACCCAUGUAGAAGGCUGUACGGUUACCGUACAGAGGAUAUACAAUGAUGU | 27.2 nM | 16 nM |  |  |
| GGCCUGUUAGGAUAUUAGUAGUAGUCAGAAUAGACUAUUACUGAGAAGGAACAUGAGGAUCACCCAUGUUGGCC | 19.3 nM | 16.5 nM |  |  |
| GUAGCAUACGGAGGAUAUCCAUACCGGAAACGGACAUGAGGAUCACCCAUGUGGCGAAAGCCUUGGGAGAAGGCCGUAUGCUAC |  |  | 4.63 nM | 3.67 nM |
| CUGACGGCAGGAUAUACAUGAGGAUCACCCAUGUAAAUUUUUCGUUUACCUUGACCGUGUAGAAGGGCCCAACC | 14.7 nM | 14.8 nM |  |  |
| AUGUGGUGCGUAGGAUAUCAUUGAAGAAAACCCUGAGAAGGACGUGAGGACAUGAGGAUCACCCAUGUGGAUCACCCAUGUCAU | 282 nM | 315 nM |  |  |
| ACUUGUAAGCAGAAGGCAGUCAUAGUAUUCGUCAUGUAGACAUGAGGAUCACCCAUGUAUAGUACUGAGGAUAUGCUUCGAUAG | 21.7 nM | 19.3 nM |  |  |
| CCCUAAUAUCGAGGAUAUGUCUAGACACAUGAGGAUCACCCAUGUAUGUGUAUAGAAGGCGAUAUUAACAGCAUGUUACAUCCC |  |  | 46.2 nM | 21.7 nM |
| GCCUUAUCGGUCAGGAUAUACAUUUGUUAGUUGUUGUAGAAGGGACAUGAGGAUCACCCAUGUACAUUACAUUG | 40.3 nM | 22.4 nM |  |  |
| UCCAAAUCGUAGAAGGGUGACAUGAGGAUCACCCAUGUGCAGCAGCCGUGAAUGGCCAUGCUGCCACAGGAUAUACGAUGGAGU |  |  | 49 nM | 43 nM |
| UUGGACGUCGUAGGAUAUGUAGGAUAUUCCUACAUGAGGAUCACCCAUGUUGACAUGGAAGAAGGACAGAAGGACGAUCUCCAU |  |  | 360 nM | 5.49 nM |
| AAUACAAAUAGUCAGGAUAUCAAAAAUAAGACAUGAGGAUCACCCAUGUAAUAAGUAAAAGUAAAUGAGAAGGGACAGGGUGAAA |  |  | 168 nM | 266 nM |
| AACGAUCUAGGAUAUACAUGAGGAUCACCCAUGUAAGAGCCCAAACCAGGCUCCCUCUGUAGAAGGAGGUCAAA | 50.9 nM |  |  |  |
| AUAGCAACAUGAGGAUCACCCAUGUAGGAUAUCGCUAUUGUAAUCAUGAAACAUGAUUACAAUAGCGAGAAGGACAUAUGCUAG | 12.2 nM | 11.5 nM |  |  |
